Laboratory results reported in ChEMBL document CHEMBL5696442, “Discovery of type II inhibitors of TGFβ-activated kinase 1 (TAK1) and mitogen-activated protein kinase kinase kinase kinase 2 (MAP4K2)” (J Med Chem, 2015).
Activity calls are given as the source filed them. No cut-off for these calls is given here.

Experiments:
[1] = molecular target: 5'-AMP-activated protein kinase catalytic subunit alpha-1 (Homo sapiens) (UniProt Q13131); assay: Inhibition of AMPKa1 Lys2 labeling site in human A-375 cells at 0.5 uM by KiNativ Profiling analysis relative to control; assay type: cell-based
In short: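 Intact A375 melanoma cells were treated with compound at 5 or 0.5 μM, then lysed. Lysate kinases were labeled with a lysine-reactive ATP or ADP-biotin probe (KiNativ). Inhibition is read as protection of each kinase labeling site from probe labeling.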

[2] = molecular target: T1, Myotonin-protein kinase (Homo sapiens) (UniProt Q09013); assay: Inhibition of DMPK (unknown origin) at 1 uM by Ambit Kinomescan binding assay relative to control; values are per cent of control
T1 sequence (whole entry): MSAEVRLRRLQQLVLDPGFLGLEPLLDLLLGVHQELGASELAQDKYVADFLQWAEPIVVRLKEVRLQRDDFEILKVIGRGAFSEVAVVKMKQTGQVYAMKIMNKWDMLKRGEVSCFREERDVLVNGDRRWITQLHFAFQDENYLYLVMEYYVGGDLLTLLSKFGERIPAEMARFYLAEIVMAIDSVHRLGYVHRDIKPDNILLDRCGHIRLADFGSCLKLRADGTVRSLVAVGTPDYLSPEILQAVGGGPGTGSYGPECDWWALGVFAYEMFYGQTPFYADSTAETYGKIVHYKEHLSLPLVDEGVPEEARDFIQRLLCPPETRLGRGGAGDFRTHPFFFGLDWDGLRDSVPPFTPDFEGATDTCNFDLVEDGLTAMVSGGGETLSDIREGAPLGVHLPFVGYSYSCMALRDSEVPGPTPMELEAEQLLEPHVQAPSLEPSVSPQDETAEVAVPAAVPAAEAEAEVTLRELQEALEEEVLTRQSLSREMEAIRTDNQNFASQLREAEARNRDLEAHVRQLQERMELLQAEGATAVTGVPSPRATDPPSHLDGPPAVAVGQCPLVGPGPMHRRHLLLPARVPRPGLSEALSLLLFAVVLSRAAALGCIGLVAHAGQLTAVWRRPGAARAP

[3] = molecular target: Interferon-induced, double-stranded RNA-activated protein kinase (Homo sapiens) (UniProt P19525); assay: Inhibition of PKR Lys2 labeling site in human A-375 cells at 0.05 uM by KiNativ Profiling analysis relative to control; assay type: cell-based
Sequence of Interferon-induced, double-stranded RNA-activated protein kinase (Homo sapiens) (P19525 whole entry): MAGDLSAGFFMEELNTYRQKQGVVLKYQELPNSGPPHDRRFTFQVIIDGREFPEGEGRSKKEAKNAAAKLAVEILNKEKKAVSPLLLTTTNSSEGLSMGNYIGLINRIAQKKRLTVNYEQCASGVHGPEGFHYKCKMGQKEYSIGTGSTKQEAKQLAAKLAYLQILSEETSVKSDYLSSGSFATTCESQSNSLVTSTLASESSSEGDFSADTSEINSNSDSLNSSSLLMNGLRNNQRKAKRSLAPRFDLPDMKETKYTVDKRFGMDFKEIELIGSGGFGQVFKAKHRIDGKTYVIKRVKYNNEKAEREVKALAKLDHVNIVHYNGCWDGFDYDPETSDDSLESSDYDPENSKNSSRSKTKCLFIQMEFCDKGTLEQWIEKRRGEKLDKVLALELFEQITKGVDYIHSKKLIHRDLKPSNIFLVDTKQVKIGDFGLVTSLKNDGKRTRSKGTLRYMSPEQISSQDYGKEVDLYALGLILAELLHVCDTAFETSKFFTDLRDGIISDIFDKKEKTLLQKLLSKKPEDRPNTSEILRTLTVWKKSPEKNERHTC

[4] = molecular target: T2, Dual specificity mitogen-activated protein kinase kinase 4 (Homo sapiens) (UniProt P45985); assay: Inhibition of MAP2K4 K2 labeling site harbouring IIHRDIKPSNILLDR in human Huh-7 cells at 1 uM by KiNativ Profiling analysis relative to control; assay type: cell-based
T2 sequence (whole entry): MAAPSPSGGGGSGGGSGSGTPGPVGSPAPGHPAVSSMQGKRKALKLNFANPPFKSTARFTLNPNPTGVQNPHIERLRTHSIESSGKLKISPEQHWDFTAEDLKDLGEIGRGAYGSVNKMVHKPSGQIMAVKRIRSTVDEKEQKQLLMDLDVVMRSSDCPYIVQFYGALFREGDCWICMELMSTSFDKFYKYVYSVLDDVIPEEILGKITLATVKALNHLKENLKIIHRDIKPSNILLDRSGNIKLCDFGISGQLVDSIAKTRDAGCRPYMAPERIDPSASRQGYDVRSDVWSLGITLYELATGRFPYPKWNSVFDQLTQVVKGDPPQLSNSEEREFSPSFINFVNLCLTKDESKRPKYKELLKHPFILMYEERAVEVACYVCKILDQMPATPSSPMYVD

[5] = molecular target: T3, Inhibitor of nuclear factor kappa-B kinase subunit alpha (Homo sapiens) (UniProt O15111); assay: Inhibition of IKK-alpha (unknown origin) at 10 uM by Ambit Kinomescan binding assay relative to control; values are per cent of control
T3 sequence (whole entry): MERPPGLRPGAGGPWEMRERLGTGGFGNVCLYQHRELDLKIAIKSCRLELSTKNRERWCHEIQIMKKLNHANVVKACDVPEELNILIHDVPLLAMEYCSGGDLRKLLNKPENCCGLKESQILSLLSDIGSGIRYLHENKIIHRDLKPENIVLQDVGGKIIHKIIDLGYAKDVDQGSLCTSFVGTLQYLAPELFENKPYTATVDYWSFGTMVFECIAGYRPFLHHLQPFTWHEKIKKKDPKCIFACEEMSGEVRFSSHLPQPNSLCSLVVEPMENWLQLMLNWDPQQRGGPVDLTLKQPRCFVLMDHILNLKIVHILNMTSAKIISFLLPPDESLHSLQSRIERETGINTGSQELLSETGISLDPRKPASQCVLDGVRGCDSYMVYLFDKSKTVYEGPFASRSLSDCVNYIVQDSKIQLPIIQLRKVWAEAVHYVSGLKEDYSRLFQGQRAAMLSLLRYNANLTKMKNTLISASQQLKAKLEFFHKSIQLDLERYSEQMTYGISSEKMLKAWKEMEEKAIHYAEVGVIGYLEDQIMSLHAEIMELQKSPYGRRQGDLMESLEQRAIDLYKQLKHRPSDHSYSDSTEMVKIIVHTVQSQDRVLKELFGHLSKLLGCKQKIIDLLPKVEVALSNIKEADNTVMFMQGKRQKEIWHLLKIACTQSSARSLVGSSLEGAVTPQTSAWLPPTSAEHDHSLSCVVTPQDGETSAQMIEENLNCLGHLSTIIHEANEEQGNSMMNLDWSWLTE

[6] = molecular target: Serine/threonine-protein kinase Nek6 (Homo sapiens) (UniProt Q9HC98); assay: Inhibition of NEK6 ACT labeling site in human Huh-7 cells at 1 uM by KiNativ Profiling analysis relative to control; assay type: cell-based
Sequence of Serine/threonine-protein kinase Nek6 (Homo sapiens) (Q9HC98 whole entry): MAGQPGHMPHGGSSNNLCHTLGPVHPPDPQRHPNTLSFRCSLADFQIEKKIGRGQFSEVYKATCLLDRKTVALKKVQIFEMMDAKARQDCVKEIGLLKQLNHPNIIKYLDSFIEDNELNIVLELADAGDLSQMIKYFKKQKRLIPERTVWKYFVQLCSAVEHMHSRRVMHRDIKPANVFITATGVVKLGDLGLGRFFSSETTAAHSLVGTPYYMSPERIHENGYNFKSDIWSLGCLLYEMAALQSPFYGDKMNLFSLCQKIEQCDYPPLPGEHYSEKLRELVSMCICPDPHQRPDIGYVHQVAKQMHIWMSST

[7] = tested on: Receptor-type tyrosine-protein kinase FLT3 (Homo sapiens), P36888 [N841I]; assay: Inhibition of FLT3 N841I mutant (unknown origin) at 10 uM by Ambit Kinomescan binding assay relative to control
[8] = molecular target: Calcium/calmodulin-dependent protein kinase type 1 (Homo sapiens) (UniProt Q14012); assay: Inhibition of CAMK1 (unknown origin) at 10 uM by Ambit Kinomescan binding assay relative to control
Sequence of Calcium/calmodulin-dependent protein kinase type 1 (Homo sapiens) (Q14012 whole entry, looked up): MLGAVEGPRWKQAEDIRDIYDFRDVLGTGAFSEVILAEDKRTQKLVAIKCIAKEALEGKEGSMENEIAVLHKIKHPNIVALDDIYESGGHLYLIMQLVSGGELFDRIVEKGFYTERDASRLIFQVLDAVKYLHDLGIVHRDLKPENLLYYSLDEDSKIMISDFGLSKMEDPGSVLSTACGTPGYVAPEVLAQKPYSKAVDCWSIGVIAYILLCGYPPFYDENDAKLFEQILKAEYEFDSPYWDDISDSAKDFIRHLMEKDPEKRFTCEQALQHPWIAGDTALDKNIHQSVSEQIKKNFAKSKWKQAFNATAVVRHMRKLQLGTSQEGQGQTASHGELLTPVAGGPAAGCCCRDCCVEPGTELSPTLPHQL

[9] = molecular target: Serine/threonine-protein kinase ATR (Homo sapiens) (UniProt Q13535); assay: Inhibition of ATR ATP labeling site in human A-375 cells at 5 uM by KiNativ Profiling analysis relative to control; assay type: cell-based
[10] = molecular target: Glycogen synthase kinase-3 alpha (Homo sapiens) (UniProt P49840); assay: Inhibition of GSK3A (unknown origin) at 10 uM by Ambit Kinomescan binding assay
Sequence of Glycogen synthase kinase-3 alpha (Homo sapiens) (P49840 2-483 limits assumed): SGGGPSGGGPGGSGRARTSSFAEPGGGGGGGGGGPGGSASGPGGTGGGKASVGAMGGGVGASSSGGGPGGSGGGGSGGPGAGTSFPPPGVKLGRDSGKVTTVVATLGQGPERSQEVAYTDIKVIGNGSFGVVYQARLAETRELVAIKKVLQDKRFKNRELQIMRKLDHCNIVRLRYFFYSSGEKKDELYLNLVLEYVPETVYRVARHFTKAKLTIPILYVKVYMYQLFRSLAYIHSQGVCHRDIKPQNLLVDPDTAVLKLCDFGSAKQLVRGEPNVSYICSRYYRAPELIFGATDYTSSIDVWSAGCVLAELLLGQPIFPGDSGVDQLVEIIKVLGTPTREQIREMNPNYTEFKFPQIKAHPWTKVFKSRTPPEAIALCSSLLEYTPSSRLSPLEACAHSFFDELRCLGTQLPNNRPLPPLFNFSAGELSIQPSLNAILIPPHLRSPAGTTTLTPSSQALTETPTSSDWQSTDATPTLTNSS

[11] = molecular target: STE20-like serine/threonine-protein kinase (Homo sapiens) (UniProt Q9H2G2); assay: Inhibition of SLK Lys1 labeling site in human Huh-7 cell lysate at 1 uM by KiNativ Profiling analysis relative to control; assay type: subcellular
Sequence of STE20-like serine/threonine-protein kinase (Homo sapiens) (Q9H2G2 whole entry, looked up): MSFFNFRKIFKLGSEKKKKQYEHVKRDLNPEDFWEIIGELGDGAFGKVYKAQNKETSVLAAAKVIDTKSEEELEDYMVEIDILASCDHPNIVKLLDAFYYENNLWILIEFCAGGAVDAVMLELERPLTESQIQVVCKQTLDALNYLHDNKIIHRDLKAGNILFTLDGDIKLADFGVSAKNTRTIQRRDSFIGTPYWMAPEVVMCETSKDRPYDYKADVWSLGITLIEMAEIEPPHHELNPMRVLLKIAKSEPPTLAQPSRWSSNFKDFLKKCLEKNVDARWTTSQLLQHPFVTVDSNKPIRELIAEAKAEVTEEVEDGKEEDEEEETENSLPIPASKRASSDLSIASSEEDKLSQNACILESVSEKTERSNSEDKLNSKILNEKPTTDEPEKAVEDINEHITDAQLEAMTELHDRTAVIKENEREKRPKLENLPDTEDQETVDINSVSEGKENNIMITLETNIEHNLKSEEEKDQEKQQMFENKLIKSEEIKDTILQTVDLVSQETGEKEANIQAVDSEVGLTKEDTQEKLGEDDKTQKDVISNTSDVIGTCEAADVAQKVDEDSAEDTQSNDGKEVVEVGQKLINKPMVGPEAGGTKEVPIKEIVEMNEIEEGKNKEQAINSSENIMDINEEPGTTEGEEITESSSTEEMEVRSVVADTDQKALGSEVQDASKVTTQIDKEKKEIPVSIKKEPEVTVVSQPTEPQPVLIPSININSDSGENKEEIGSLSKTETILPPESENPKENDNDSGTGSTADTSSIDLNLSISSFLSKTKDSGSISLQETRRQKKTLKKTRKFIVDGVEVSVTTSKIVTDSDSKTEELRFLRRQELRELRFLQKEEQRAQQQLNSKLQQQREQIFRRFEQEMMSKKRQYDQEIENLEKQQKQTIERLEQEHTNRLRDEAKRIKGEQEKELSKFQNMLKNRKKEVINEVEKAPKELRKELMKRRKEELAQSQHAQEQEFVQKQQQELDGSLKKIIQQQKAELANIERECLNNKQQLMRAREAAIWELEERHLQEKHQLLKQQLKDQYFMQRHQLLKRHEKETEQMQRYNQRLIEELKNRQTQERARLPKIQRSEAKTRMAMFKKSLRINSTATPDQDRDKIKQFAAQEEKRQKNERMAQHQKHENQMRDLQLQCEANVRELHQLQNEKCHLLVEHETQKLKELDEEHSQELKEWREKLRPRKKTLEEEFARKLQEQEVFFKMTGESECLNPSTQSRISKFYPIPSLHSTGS

[12] = molecular target: Phosphatidylinositol 3-kinase catalytic subunit type 3 (Homo sapiens) (UniProt Q8NEB9); assay: Inhibition of PIK3C3 ATP labeling site in human Huh-7 cell lysate at 1 uM by KiNativ Profiling analysis relative to control; assay type: subcellular
Sequence of Phosphatidylinositol 3-kinase catalytic subunit type 3 (Homo sapiens) (Q8NEB9 whole entry): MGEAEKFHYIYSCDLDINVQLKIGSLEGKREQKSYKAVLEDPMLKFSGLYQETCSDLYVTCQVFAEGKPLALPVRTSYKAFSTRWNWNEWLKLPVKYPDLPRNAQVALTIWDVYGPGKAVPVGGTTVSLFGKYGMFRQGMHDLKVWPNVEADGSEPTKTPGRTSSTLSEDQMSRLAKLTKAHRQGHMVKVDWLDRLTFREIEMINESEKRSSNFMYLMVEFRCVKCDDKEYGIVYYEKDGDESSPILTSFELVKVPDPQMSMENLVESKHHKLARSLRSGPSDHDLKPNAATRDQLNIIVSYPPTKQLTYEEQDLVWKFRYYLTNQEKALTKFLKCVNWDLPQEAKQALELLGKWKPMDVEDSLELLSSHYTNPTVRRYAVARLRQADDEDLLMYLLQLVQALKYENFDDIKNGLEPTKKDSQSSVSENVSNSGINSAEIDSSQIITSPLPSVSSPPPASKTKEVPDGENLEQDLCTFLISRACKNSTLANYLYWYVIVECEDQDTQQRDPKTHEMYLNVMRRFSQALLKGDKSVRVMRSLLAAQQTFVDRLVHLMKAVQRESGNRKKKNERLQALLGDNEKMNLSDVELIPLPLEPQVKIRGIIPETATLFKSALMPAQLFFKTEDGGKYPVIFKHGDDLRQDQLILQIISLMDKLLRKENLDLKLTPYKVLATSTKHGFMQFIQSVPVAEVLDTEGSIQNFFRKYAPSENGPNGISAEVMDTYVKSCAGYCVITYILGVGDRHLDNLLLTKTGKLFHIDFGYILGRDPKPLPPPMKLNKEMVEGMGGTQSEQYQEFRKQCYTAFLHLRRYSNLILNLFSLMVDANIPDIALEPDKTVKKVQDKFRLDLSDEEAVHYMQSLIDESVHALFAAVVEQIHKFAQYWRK

[13] = molecular target: Tyrosine-protein kinase Fer (Homo sapiens, UniProt P16591); assay: Inhibition of FER Lys1 labeling site in human Huh-7 cells at 1 uM by KiNativ Profiling analysis relative to control; assay type: cell-based
Sequence of Tyrosine-protein kinase Fer (P16591 whole entry, looked up): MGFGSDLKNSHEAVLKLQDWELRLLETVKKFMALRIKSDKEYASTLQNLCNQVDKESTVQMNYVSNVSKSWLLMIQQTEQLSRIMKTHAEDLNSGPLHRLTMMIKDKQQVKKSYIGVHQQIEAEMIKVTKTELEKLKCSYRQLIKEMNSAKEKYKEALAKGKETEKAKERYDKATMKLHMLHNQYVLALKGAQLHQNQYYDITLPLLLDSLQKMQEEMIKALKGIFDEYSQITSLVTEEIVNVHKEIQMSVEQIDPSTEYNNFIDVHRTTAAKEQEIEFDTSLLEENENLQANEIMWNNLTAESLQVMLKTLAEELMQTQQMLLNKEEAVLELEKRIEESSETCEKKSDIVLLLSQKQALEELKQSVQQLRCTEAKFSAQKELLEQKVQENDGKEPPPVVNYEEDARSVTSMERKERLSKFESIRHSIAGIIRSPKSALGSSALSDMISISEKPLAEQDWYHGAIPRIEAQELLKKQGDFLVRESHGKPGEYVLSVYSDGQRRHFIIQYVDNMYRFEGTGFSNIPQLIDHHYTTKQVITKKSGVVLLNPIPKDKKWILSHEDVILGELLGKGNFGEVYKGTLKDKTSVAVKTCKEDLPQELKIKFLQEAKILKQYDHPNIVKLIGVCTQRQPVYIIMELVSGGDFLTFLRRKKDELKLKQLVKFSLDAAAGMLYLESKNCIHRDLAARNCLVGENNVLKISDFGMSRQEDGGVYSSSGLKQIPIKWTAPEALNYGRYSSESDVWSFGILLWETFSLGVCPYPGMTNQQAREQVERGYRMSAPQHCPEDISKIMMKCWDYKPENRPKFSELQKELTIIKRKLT

For CCN1CCN(Cc2ccc(NC(=O)c3ccc(C)c(/C=C/c4cnc5[nH]ccc5c4OC)c3)cc2C(F)(F)F)CC1, the inhibition [1] was -8.2% and the residual activity [2] was 100%.
Work on CCN1CCN(Cc2ccc(NC(=O)c3ccc(C)c(Oc4ccnc5[nH]ccc45)c3)cc2C(F)(F)F)CC1 yielded an inhibition [3] of -8.1%, an inhibition [4] of -0.9% and a percent of control [5] of 0.95%. For the same molecule, the inhibition [6] was 15.5%, the inhibition [7] was 0% and the inhibition [8] was 0%. The inhibition [9] was -2.8% and the inhibition [10] was “inactive”.
Work on CNc1cc(Oc2cc(C(=O)Nc3cc(N4CCN(C)CC4)cc(C(F)(F)F)c3)ccc2C)ncn1 yielded an inhibition [11] of 3.9%, an inhibition [12] of -4.2% and an inhibition [13] of -7.1%.
